# Assay results pooled from the literature.
# Protocols differ between the studies behind these lines.
# CA2: Carbonic anhydrase 2 (CA2, Homo sapiens, UniProt P00918)
# Neuronal acetylcholine receptor; alpha9/alpha10: Neuronal acetylcholine receptor; alpha9/alpha10 (Homo sapiens, UniProt Q9GZZ6+Q9UGM1)
Structure (SMILES),target,test,conditions,endpoint,value
COc1ccc(S(=O)(=O)Oc2ccccc2C=NNC(=O)c2ccc(F)cc2)cc1,CA2,"enzyme activity, inhibitor, absorbance",,IC50,0.156 µM
COc1ccc2c3c([nH]c2c1)CCN(C)CC3,Neuronal acetylcholine receptor; alpha9/alpha10,"ion current, antagonist, two-electrode voltage clamp",oocytes,IC50,3 µM
COc1ccc(S(=O)(=O)Oc2ccc(C=NNC(=O)c3ccc(F)cc3)cc2)cc1,CA2,"enzyme activity, inhibitor, absorbance",,IC50,0.0974 µM
CC[N+]1(CC)CCN(c2ccc(NC(=O)c3cccc(C)n3)cc2)CC1,Neuronal acetylcholine receptor; alpha9/alpha10,"ion current, agonist, two-electrode voltage clamp",oocytes,EC50,0.83 µM
CNC(=O)c1ccc(-c2cnn3ccc(C(=O)N(C)c4ccc(Cl)c(C(=O)O)c4)cc23)cc1,"STE20-like serine/threonine-protein kinase (SLK, Homo sapiens, UniProt Q9H2G2)","enzyme activity, inhibitor",,IC50,> 30 µM
COc1ccc(S(=O)(=O)Oc2cccc(C=NNC(=O)c3ccc(F)cc3)c2)cc1,CA2,"enzyme activity, inhibitor, absorbance",,IC50,0.139 µM
COC(=O)c1cc(N(C)C(=O)c2ccn3ncc(-c4ccc(C(=O)O)cc4)c3c2)ccc1Cl,"cAMP-dependent protein kinase catalytic subunit alpha (PRKACA, Homo sapiens, UniProt P17612)","enzyme activity, inhibitor",,IC50,> 30 µM
CCCNC(=O)c1ccc(N2CC[N+](CC)(CC)CC2)cc1,Neuronal acetylcholine receptor; alpha9/alpha10,"ion current, agonist, two-electrode voltage clamp",oocytes,EC50,11 µM
COc1ccc2[nH]c3c(c2c1)CCN(C)CC3,Neuronal acetylcholine receptor; alpha9/alpha10,"ion current, antagonist, two-electrode voltage clamp",oocytes,IC50,3.2 µM
CNC(=O)c1ccc(-c2cnn3ccc(C(=O)N(C)c4ccc(Cl)c(C(=O)OC)c4)cc23)cc1,"Receptor tyrosine-protein kinase erbB-2 (ERBB2, Homo sapiens, UniProt P04626)","enzyme activity, inhibitor",,IC50,> 30 µM
